The text below walks through data of ChEMBL document CHEMBL1151788, “Synthesis and biological activity of 1-methyl-tryptophan-tirapazamine hybrids as hypoxia-targeting indoleamine 2,3-dioxygenase inhibitors” (Bioorg Med Chem, 2008).

The target in assay [1] is Indoleamine 2,3-dioxygenase 1 (Homo sapiens, UniProt P14902). The experiment in a line: Inhibition of indoleamine 2,3-dioxygenase in aerobic condition.
A short description of assay [2]: Cytotoxicity against mouse EMT6/KU cells in aerobic condition for 5 hrs measured after 7 to 10 days. The format is functional, cell-based. In outline:
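Late-log cells were plated at 10^3, 5×10^2 or 2×10^2 per dish and grown 24 h. Drug in DMSO diluted in medium was then given in a CO2 incubator at 37 °C for 5 h. After washout, colonies grew 7–10 days and were methanol-fixed, Giemsa-stained and counted.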

A short description of assay [3]: Cytotoxicity against mouse EMT6/KU cells in hypoxic condition for 5 hrs measured after 7 to 10 days. The format is functional, cell-based. A digest of the protocol: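 Drug medium (DMSO stock diluted in medium) was added and the cells were held 5 h at 37 °C in a hypoxic chamber flushed with 5% CO2/95% N2. After drug removal, colonies grew 7–10 days, then were methanol-fixed, Giemsa-stained and counted for surviving fraction.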

Assay [4] in a line: Hypoxic cytotoxicity ratio of IC50 for mouse EMT6/KU cells in aerobic condition to IC50 for mouse EMT6/KU cells in hypoxic condition. The class given is functional. A digest of the protocol:
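IC50 values came from clonogenic survival of EMT6/KU cells after 5 h drug exposure at 37 °C, either aerobic (CO2 incubator) or hypoxic (5% CO2/95% N2 chamber), with Giemsa-stained colonies counted after 7–10 days. The ratio is IC50(aerobic)/IC50(hypoxic).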

The source made the active and inactive calls. The rule behind the calls is not given here. Bounds are passed on as bounds.

Take `O=C(NCCCCNc1nc2ccccc2[n+]([O-])n1)C(F)(F)F`: the result in assay [1] was inactive.

As for `O=C(NCCCCNc1n[n+]([O-])c2ccccc2[n+]1[O-])C(F)(F)F`, the result in assay [1] was inactive.

In the case of `Cn1cc(C[C@H](NC(=O)OC(C)(C)C)C(=O)O)c2ccccc21`, in assay [1], the result was inactive.

Consider `O=C(NCCCCCNc1n[n+]([O-])c2ccccc2[n+]1[O-])C(F)(F)F`, for which, in assay [1], the result was inactive.

Turning to `Cn1cc(C[C@H](NC(=O)OC(C)(C)C)C(=O)NCCCCNc2n[n+]([O-])c3ccccc3[n+]2[O-])c2ccccc21`, the IC50 in assay [2] was more than 40 µM; in assay [3], 8 µM. Besides, the “Ratio IC50” value in assay [4] is more than 5. Further, affinity in assay [1] was put at a Ki of 367 µM.

Take `O=C(NCCCCCNc1nc2ccccc2[n+]([O-])n1)C(F)(F)F`: in assay [1], the outcome was inactive.

Consider `Cn1cc(C[C@H](NC(=O)OC(C)(C)C)C(=O)NCCCCCNc2n[n+]([O-])c3ccccc3[n+]2[O-])c2ccccc21`, for which the IC50 in assay [2] is 35 µM; in assay [3], 7.1 µM. In assay [4], the “Ratio IC50” value is reported as 4.9. In assay [1], the affinity corresponds to a Ki of 197 µM.

In the case of `Nc1nc2ccccc2[n+]([O-])n1`, the IC50 in assay [2] was more than 80 µM; in assay [3], more than 40 µM. Besides, in assay [1], the result was inactive.

Take `Cn1cc(C[C@H](NC(=O)OC(C)(C)C)C(=O)NCCCCCNc2nc3ccccc3[n+]([O-])n2)c2ccccc21`: the IC50 in assay [2] was determined as 42 µM; in assay [3] it was 33 µM. In assay [4], the “Ratio IC50” value was 1.3. In addition, in assay [1], the Ki is 76.3 µM.

On to `Cn1cc(C[C@H](NC(=O)OC(C)(C)C)C(=O)NCCCCNc2nc3ccccc3[n+]([O-])n2)c2ccccc21`, for which the IC50 in assay [2] is 36 µM; in assay [3] it was 33 µM. The “Ratio IC50” value in assay [4] worked out at 1.1. In addition, the Ki in assay [1] came to 87.1 µM.

For `Nc1n[n+]([O-])c2ccccc2[n+]1[O-]` [TIRAPAZAMINE], the IC50 in assay [2] is 38 µM; in assay [3], 12 µM. For the same compound, in assay [4], the “Ratio IC50” value is 3.2. The result in assay [1] was inactive.

A word on the IC50: it is the midpoint of a concentration-inhibition curve. By Ki is commonly meant a dissociation constant, usually derived from enzyme kinetics or from competition with a known ligand. Low readings indicate tighter binding, high ones weaker binding.
